The source of these data is ChEMBL document CHEMBL1770101, “Synthesis, anti-inflammatory activity and COX-1/COX-2 inhibition of novel substituted cyclic imides. Part 1: Molecular docking study” (Eur J Med Chem, 2011).

Molecules are shown by their SMILES. Some results are limits rather than exact numbers.

Experiment [1] has as its target T1, Prostaglandin G/H synthase 1 (Ovis aries, UniProt P05979).
T1 sequence (P05979 whole entry): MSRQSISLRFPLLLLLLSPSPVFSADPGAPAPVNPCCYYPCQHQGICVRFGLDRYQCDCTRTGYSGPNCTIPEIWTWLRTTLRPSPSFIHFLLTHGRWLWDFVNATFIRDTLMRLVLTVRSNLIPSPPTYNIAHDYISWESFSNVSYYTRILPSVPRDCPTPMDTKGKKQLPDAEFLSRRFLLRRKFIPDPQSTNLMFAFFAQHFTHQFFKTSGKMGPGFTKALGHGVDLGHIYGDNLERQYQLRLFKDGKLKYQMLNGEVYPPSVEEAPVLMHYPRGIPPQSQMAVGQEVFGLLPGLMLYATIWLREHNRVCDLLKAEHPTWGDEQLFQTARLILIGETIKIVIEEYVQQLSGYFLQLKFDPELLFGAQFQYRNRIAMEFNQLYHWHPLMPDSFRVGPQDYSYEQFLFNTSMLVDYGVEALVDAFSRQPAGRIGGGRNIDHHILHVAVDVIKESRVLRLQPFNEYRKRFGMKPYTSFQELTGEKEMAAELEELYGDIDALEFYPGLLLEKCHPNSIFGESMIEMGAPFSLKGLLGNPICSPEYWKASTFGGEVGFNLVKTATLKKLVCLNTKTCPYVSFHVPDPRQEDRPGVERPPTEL
The experiment is described as follows: Inhibition of ovine COX1 after 5 mins by enzyme immunoassay.

Experiment [2] concerns Rattus norvegicus. The experiment is described as follows: Antiinflammatory activity in ip dosed Sprague-Dawley rat assessed as inhibition of carrageenan-induced paw edema after 2 hrs by plethysmometer. In kind it is functional. In outline:
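Male Sprague-Dawley rats (250 g), fasted at least 16 h with water available, six per group. Compounds dosed IP as 1 mL suspension in 0.5% methyl cellulose. Paw volume measured by water displacement plethysmometer before and after treatment. % inhibition = (1 − D/C) × 100 versus controls.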
Background: The carrageenan paw model is a standard test of acute inflammation.

For experiment [3], the system named is Rattus norvegicus. The experiment is described as follows: Antiinflammatory activity in Sprague-Dawley rat assessed as inhibition of carrageenan-induced paw edema at 100 mg/kg, ip after 1 hr by plethysmometer. It is filed as functional. To be noted: route intraperitoneal. Put shortly: (§1)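 Male Sprague-Dawley rats (250 g), fasted at least 16 h with free access to water, six per group. Test compound given IP at 100 mg/kg as 1 mL suspension in 0.5% methyl cellulose.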

Experiment [4] has as its system Rattus norvegicus. The experiment is described as follows: Antiinflammatory activity in Sprague-Dawley rat assessed as inhibition of carrageenan-induced paw edema at 100 mg/kg, ip after 2 hrs by plethysmometer. In kind it is functional. The following applies: route intraperitoneal. In outline:
as §1

In turn, `O=C1c2cccc3cccc(c23)C(=O)N1c1cc(Cl)c(Cl)c(Cl)c1` displayed a concentration for half-maximal inhibition (IC50) in experiment [1] of more than 100 µM. Further, the ED50 in experiment [2] was found to be 115 mg/kg. Further, the inhibition in vivo at 100 mg/kg in experiment [3] came to 79%; in experiment [4] it was 88%.

`COc1cc(N2C(=O)CCC2=O)cc(OC)c1OC`: the IC50 in experiment [1] is more than 100 µM. Moreover, the inhibition in vivo at 100 mg/kg in experiment [3] was found to be 20%; in experiment [4], 40%.

For the compound `O=C1CCC(=O)N1c1cc(Cl)c(Cl)c(Cl)c1`, the IC50 in experiment [1] is more than 100 µM. Also, the inhibition in vivo at 100 mg/kg in experiment [3] turned out to be 30%; in experiment [4] it was 33%.

`COc1cc(N2C(=O)[C@H]3CC=CC[C@H]3C2=O)cc(OC)c1OC` showed an IC50 in experiment [1] of more than 100 µM.

On to `O=C1[C@H]2CC=CC[C@H]2C(=O)N1c1cc(Cl)c(Cl)c(Cl)c1`, for which the IC50 in experiment [1] was more than 100 µM.

For `COc1cc(N2C(=O)c3nccnc3C2=O)cc(OC)c1OC`, in experiment [1], the IC50 is more than 100 µM. The ED50 in experiment [2] amounted to 123 mg/kg. For the same compound, the inhibition in vivo at 100 mg/kg in experiment [3] worked out at 72%; in experiment [4] it was 84%.

For `O=C1c2nccnc2C(=O)N1c1cc(Cl)c(Cl)c(Cl)c1`, in experiment [1], the IC50 is more than 100 µM. In addition, the ED50 in experiment [2] was 175 mg/kg. For the same compound, the values for the inhibition in vivo at 100 mg/kg in experiment [3] and in experiment [4] were 47% and 73%, respectively.

`COc1cc(N2C(=O)c3ccccc3C2=O)cc(OC)c1OC`: the IC50 in experiment [1] is more than 100 µM. For the same compound, in experiment [2], the ED50 was 185 mg/kg. Moreover, the values for the inhibition in vivo at 100 mg/kg in experiment [3] and in experiment [4] were 43% and 67%, respectively.

On to `O=C1c2ccccc2C(=O)N1c1cc(Cl)c(Cl)c(Cl)c1`, for which the IC50 in experiment [1] is more than 100 µM. Besides, the ED50 in experiment [2] was 172 mg/kg. Moreover, the inhibition in vivo at 100 mg/kg in experiment [3] was determined as 49%; in experiment [4] it was 70%.

In experiment [1], `COc1cc(N2C(=O)c3ccc([N+](=O)[O-])cc3C2=O)cc(OC)c1OC` showed an IC50 of 40 µM. Besides, the ED50 in experiment [2] came out at 105 mg/kg. Further, the values for the inhibition in vivo at 100 mg/kg in experiment [3] and in experiment [4] were 87% and 94%, respectively.

In the case of `O=C1c2ccc([N+](=O)[O-])cc2C(=O)N1c1cc(Cl)c(Cl)c(Cl)c1`, in experiment [1], it took 36.1 µM to reach half-maximal inhibition (IC50). In addition, the ED50 in experiment [2] worked out at 122 mg/kg. Moreover, the inhibition in vivo at 100 mg/kg in experiment [3] and in experiment [4] was 79% throughout.

As for `COc1cc(N2C(=O)c3ccc(C)cc3C2=O)cc(OC)c1OC`, the IC50 in experiment [1] was more than 100 µM. Also, the ED50 in experiment [2] came out at 107 mg/kg. For the same compound, the inhibition in vivo at 100 mg/kg was determined as 84% in experiment [3] and 94% in experiment [4].

Consider `Cc1ccc2c(c1)C(=O)N(c1cc(Cl)c(Cl)c(Cl)c1)C2=O`, for which the IC50 in experiment [1] is more than 100 µM. The median effective dose (ED50) in experiment [2] came out at 183 mg/kg. The inhibition in vivo at 100 mg/kg worked out at 36% in experiment [3] and 65% in experiment [4].

In the case of `COc1cc(N2C(=O)c3ccc(C(C)(C)C)cc3C2=O)cc(OC)c1OC`, the IC50 in experiment [1] was more than 100 µM. In addition, in experiment [2], the ED50 was 146 mg/kg. For the same compound, the inhibition in vivo at 100 mg/kg in experiment [3] came out at 60%; in experiment [4], 89%.

As for `CC(C)(C)c1ccc2c(c1)C(=O)N(c1cc(Cl)c(Cl)c(Cl)c1)C2=O`, the IC50 in experiment [1] is more than 100 µM. Moreover, in experiment [2], the ED50 worked out at 195 mg/kg. In addition, the values for the inhibition in vivo at 100 mg/kg in experiment [3] and in experiment [4] were 35% and 60%, respectively.

`COc1cc(N2C(=O)c3cc(Cl)c(Cl)cc3C2=O)cc(OC)c1OC` came in with an IC50 in experiment [1] of more than 100 µM. Also, the ED50 in experiment [2] stood at 186 mg/kg. In addition, the inhibition in vivo at 100 mg/kg in experiment [3] amounted to 59%; in experiment [4], 80%.

Take `O=C1c2cc(Cl)c(Cl)cc2C(=O)N1c1cc(Cl)c(Cl)c(Cl)c1`: the IC50 in experiment [1] is more than 100 µM. Besides, the ED50 in experiment [2] was found to be 187 mg/kg. The inhibition in vivo at 100 mg/kg in experiment [3] came to 75%; in experiment [4], 65%.

`COc1cc(N2C(=O)c3c(Cl)c(Cl)c(Cl)c(Cl)c3C2=O)cc(OC)c1OC` had an IC50 in experiment [1] of more than 100 µM. Further, in experiment [2], the ED50 turned out to be 212 mg/kg. In experiment [4], the inhibition in vivo at 100 mg/kg came to 53%.

As to `O=C1c2c(Cl)c(Cl)c(Cl)c(Cl)c2C(=O)N1c1cc(Cl)c(Cl)c(Cl)c1`, the IC50 in experiment [1] is more than 100 µM. The ED50 in experiment [2] worked out at 229 mg/kg. Besides, the results for the inhibition in vivo at 100 mg/kg in experiment [3] and in experiment [4] were 44% and 45%, respectively.

`COc1cc(N2C(=O)c3c(Br)c(Br)c(Br)c(Br)c3C2=O)cc(OC)c1OC` displayed an IC50 in experiment [1] of more than 100 µM. For the same compound, the ED50 in experiment [2] was 213 mg/kg. The inhibition in vivo at 100 mg/kg amounted to 42% in experiment [3] and 55% in experiment [4].

Compound `O=C1c2c(Br)c(Br)c(Br)c(Br)c2C(=O)N1c1cc(Cl)c(Cl)c(Cl)c1` displayed an IC50 in experiment [1] of more than 100 µM.

In turn, `COc1cc(N2C(=O)c3cccc4cccc(c34)C2=O)cc(OC)c1OC` displayed an IC50 in experiment [1] of more than 100 µM. Besides, the ED50 in experiment [2] turned out to be 117 mg/kg. Also, the inhibition in vivo at 100 mg/kg in experiment [3] was 86%; in experiment [4], 91%.

In experiment [1], `COc1cc(-n2c(=O)c3ccccc3c3ccccc3c2=O)cc(OC)c1OC` showed an IC50 of more than 100 µM. In experiment [2], the ED50 turned out to be 120 mg/kg. Further, the values for the inhibition in vivo at 100 mg/kg in experiment [3] and in experiment [4] were 86% and 84%, respectively.

On to `O=c1c2ccccc2c2ccccc2c(=O)n1-c1cc(Cl)c(Cl)c(Cl)c1`, for which the IC50 in experiment [1] was more than 100 µM. The ED50 in experiment [2] is 150 mg/kg. Further, the inhibition in vivo at 100 mg/kg in experiment [3] amounted to 75%; in experiment [4], 72%.

The compound `COc1cc(N2C(=O)C3C(C2=O)C2(Cl)C(Cl)=C(Cl)C3(Cl)C2(Cl)Cl)cc(OC)c1OC` (stereo not drawn) displayed an IC50 in experiment [1] of more than 100 µM. The values for the inhibition in vivo at 100 mg/kg in experiment [3] and in experiment [4] were 36% and 34%, respectively.

As to `O=C1C2C(C(=O)N1c1cc(Cl)c(Cl)c(Cl)c1)C1(Cl)C(Cl)=C(Cl)C2(Cl)C1(Cl)Cl` (stereo not drawn), the IC50 in experiment [1] is more than 100 µM. The figures for the inhibition in vivo at 100 mg/kg in experiment [3] and in experiment [4] were 23% and 37%, respectively.

For `O=C(O)Cc1ccccc1Nc1c(Cl)cccc1Cl` [DICLOFENAC], the ED50 in experiment [2] turned out to be 114 mg/kg. Further, the inhibition in vivo at 100 mg/kg in experiment [3] amounted to 88%; in experiment [4] it was 89%.

A word on the IC50: it is the point on the concentration scale where inhibition reaches its midpoint. As usually defined, the ED50 is the midpoint of the dose-response relation. The term inhibition in vivo denotes the share of the control response that was lost under treatment.
